Measured values pooled from the literature.
Target: Homeodomain-interacting protein kinase 4 (HIPK4, Homo sapiens, UniProt Q8NE63)
Sequence (Q8NE63 1-616, as in one of the studies): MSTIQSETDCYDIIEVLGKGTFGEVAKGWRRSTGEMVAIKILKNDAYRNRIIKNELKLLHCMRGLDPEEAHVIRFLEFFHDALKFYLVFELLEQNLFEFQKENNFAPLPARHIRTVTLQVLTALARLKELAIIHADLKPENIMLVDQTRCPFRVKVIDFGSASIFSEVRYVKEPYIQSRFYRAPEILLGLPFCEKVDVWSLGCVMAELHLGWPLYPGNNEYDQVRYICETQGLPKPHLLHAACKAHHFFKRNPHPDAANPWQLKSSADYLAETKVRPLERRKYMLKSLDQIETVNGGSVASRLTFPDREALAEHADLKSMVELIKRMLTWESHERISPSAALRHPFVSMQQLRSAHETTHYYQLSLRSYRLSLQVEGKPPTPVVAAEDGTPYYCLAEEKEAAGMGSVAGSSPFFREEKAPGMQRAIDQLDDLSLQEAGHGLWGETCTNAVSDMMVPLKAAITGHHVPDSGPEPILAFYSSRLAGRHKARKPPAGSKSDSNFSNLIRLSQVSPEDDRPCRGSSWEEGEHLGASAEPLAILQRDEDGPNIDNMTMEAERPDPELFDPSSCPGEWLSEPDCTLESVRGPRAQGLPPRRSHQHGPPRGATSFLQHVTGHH

| Compound | assay | conditions | measurement | result |
| --- | --- | --- | --- | --- |
| COc1ccc(COc2ccc(Cc3cnc(N)nc3N)cc2OC)cc1 | cell-free assay | 0.5 µM | remaining signal | 97.7% |
| CC/C(=N\NC(=O)NCc1cccc(O)c1)c1ccc(O)c(C)c1O | enzyme activity, inhibitor | 0.1 µM | inhibition | 1.5% |
| COc1cccc(Nc2nc3cc(C(=O)O)ccc3c3cnccc23)c1 | enzyme activity, inhibitor, radiometric | 1 µM | remaining activity | -14% |
| COc1cc2c(N3CCN(C(=O)Nc4ccc(OC(C)C)cc4)CC3)ncnc2cc1OCCCN1CCCCC1 | cell-free assay | 0.5 µM | remaining signal | 99.5% |
| CCOc1cc(-c2nncn2C)ccc1Nc1ncc2cc(C)nc(NCC(C)(C)C)c2n1 | enzyme activity, inhibitor, FRET | 1 µM | inhibition | < 15% |
| Cc1ccc(NC(=O)c2ccc(CN3CCN(C)CC3)cc2)cc1Nc1nc(-c2cccnc2)cs1 | cell-free assay | 0.5 µM | remaining signal | 101% |
| CNC(=O)c1cc2c(Oc3ccc(NC(=O)C4(C(=O)Nc5ccc(F)cc5)CC4)cc3)ccnc2cc1OC | enzyme activity, inhibitor, radiometric | 1 µM | inhibition | 102% |
| COc1cc2ncnc(Nc3ccc(Oc4ccccc4)cc3C)c2cc1OC | enzyme activity, inhibitor | 1 µM | inhibition | 4% |
| C[C@@H](c1cccc(C#N)c1)n1cc(Cl)cc(C(N)=O)c1=N | cell-free assay, competition with immobilised ligand | 1 µM | remaining binding | 100% |
| COc1cccc(CCNc2nc3cc(C(=O)O)ccc3c3cnccc23)c1 | enzyme activity, inhibitor, radiometric | 1 µM | remaining activity | -8% |
| CC(=O)c1c(NS(C)(=O)=O)c2cc(-c3ccc(Cl)cc3)c(-c3ccc(Cl)cc3Cl)nc2n(C)c1=O | cell-free assay, competition with immobilised ligand | 1 µM | remaining binding | 93% |
| O=C(O)c1ccc2c(c1)nc(Nc1ccc(F)c(Cl)c1)c1ccncc12 | enzyme activity, inhibitor, radiometric | 1 µM | remaining activity | 75% |
| CO[C@@H](C)c1c(Nc2ccc([C@@H](N(C)C(=O)C3CCS(=O)(=O)CC3)C(F)(F)F)cc2)cnc2cc(Cl)nn12 | cell-free assay, competition with immobilised ligand | 1 µM | remaining binding | 100% |
| O=C(O)c1ccc2c(c1)nc(NCCc1cccc(F)c1)c1ncncc12 | enzyme activity, inhibitor, radiometric | 1 µM | remaining activity | 10% |
| CCCOc1ccc([C@@H]2[C@@H](C(=O)O)[C@H](c3ccc4c(c3)OCO4)CN2CC(=O)Nc2c(CC)cccc2CC)cc1 | cell-free assay, competition with immobilised ligand | 1 µM | remaining binding | 65% |
| O=C(O)c1ccc2c(c1)nc(Nc1ccccc1Cl)c1ncncc12 | enzyme activity, inhibitor, radiometric | 1 µM | remaining activity | -3% |
| CC(C)CC(=O)N1CCc2nc(-c3ccc(Br)cc3)nc(N(C)Cc3ccccc3)c2C1 | cell-free assay, competition with immobilised ligand | 0.1 µM | remaining binding | 61% |
| N#Cc1cccc(Nc2nc3cc(C(=O)O)ccc3c3cnccc23)c1 | enzyme activity, inhibitor, radiometric | 1 µM | remaining activity | 29% |
| CNC(=O)Nc1ccc2c(c1)CC[C@@]21OC(=O)N(CC(=O)N(Cc2ccc(F)cc2)[C@@H](C)C(F)(F)F)C1=O | cell-free assay, competition with immobilised ligand | 1 µM | remaining binding | 97% |
| CN1CC(Oc2cnc(C#N)cc2-c2ccn3nc(NC(=O)C4CC4)cc3c2)C1 | enzyme activity, inhibitor | 1 µM | inhibition | 2% |
